Test results as given in ChEMBL document CHEMBL1134055, “The synthesis of amino-acid functionalized beta-carbolines as topoisomerase II inhibitors” (2001).

Key:
NCI-H520 [1] = experiment: In vitro cell growth inhibition of H520 cell line determined using Non-Radioactive Cell Proliferation Assay at a dose of 100 uM; type: functional, Homo sapiens
Summary of the method: (§1)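 Tetrazolium-type colorimetric proliferation assay (CellTiter 96 AQueous, non-radioactive); cells treated at 10, 50 and 100 µM; read as percent cell survival. All points in quadruplicate. Vehicle control DMSO (0.20%); m-AMSA (20, 40 µM) as reference control.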

NCI-H520 [2] = experiment: In vitro cell growth inhibition of H520 cell line determined using non-radioactive cell proliferation assay at a dose of 10 uM; type: functional, Homo sapiens; summary of the method: as §1
NCI-H520 [3] = experiment: In vitro cell growth inhibition of H520 cell line determined using non-radioactive cell proliferation assay at a dose of 50 uM; type: functional, Homo sapiens; summary of the method: as §1
PC-3 [4] = experiment: In vitro cell growth inhibition of PC3 cell line determined using non-radioactive cell proliferation assay at a dose of 100 uM; type: functional, Homo sapiens; summary of the method: as §1
PC-3 [5] = experiment: In vitro cell growth inhibition of PC3 cell line determined using non-radioactive cell proliferation assay at a dose of 10 uM; type: functional, Homo sapiens; summary of the method: as §1
PC-3 [6] = experiment: In vitro cell growth inhibition of PC3 cell line determined using Non-Radioactive Cell Proliferation Assay at a dose of 50 uM; type: functional, Homo sapiens; summary of the method: as §1
[7] = Inhibition of topo II-mediated DNA relaxation measured by topo II-mediated DNA relaxation assay; ++ indicates drug interaction with topo II; type: functional
Summary of the method: (§2)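 Relaxation of supercoiled plasmid pUC18 DNA (E. coli) by topo II (2.0 units per reaction) in Tris-Cl pH 8.0 buffer with KCl, MgCl2, ATP, DTT and BSA; 1 µL of 1 mM drug in 10% DMSO per 10 µL reaction, enzyme added last; 37 °C for 30-45 min. Stopped with sarkosyl buffer, chloroform/isoamyl alcohol extraction, 1% agarose gel, ethidium stain. Densitometric qualitative scoring; gels in triplicate.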

PC-3 [8] = experiment: In vitro cell growth inhibition of PC3 cell line determined using Non-Radioactive Cell Proliferation Assay at a dose of 10 uM; type: functional, Homo sapiens; summary of the method: as §1
[9] = Inhibition of topo II-mediated DNA relaxation measured by topo II-mediated DNA relaxation assay; - indicates drug does not interaction with topo II; type: functional; summary of the method: as §2
[10] = Inhibition of topo II-mediated DNA relaxation measured by topo II-mediated DNA relaxation assay; +++ indicates drug interaction with topo II; type: functional; summary of the method: as §2
NCI-H520 [11] = experiment: In vitro cell growth inhibition of H520 cell line determined using non-radioactive cell proliferation assay at a dose of 100 uM; type: functional, Homo sapiens; summary of the method: as §1
PC-3 [12] = experiment: In vitro cell growth inhibition of PC3 cell line determined using non-radioactive cell proliferation assay at a dose of 50 uM; type: functional, Homo sapiens; summary of the method: as §1
[13] = Inhibition of topo II-mediated DNA relaxation measured by topo II-mediated DNA relaxation assay; ++++ indicates drug interaction with topo II; type: functional; summary of the method: as §2

Row | SMILES | Cell survival (NCI-H520 [1]) [%] | Cell survival (NCI-H520 [2]) [%] | Cell survival (NCI-H520 [3]) [%] | Cell survival (PC-3 [4]) [%] | Cell survival (PC-3 [5]) [%] | Cell survival (PC-3 [6]) [%] | DNA relaxation [7] | Cell survival (PC-3 [8]) [%] | DNA relaxation [9] | DNA relaxation [10] | Cell survival (NCI-H520 [11]) [%] | Cell survival (PC-3 [12]) [%] | DNA relaxation [13]
1 | COc1cc([C@@H]2c3[nH]c4ccccc4c3C[C@H]3C(=O)NCC(=O)N23)cc(OC)c1O | 51.9 | 91.6 | 69.2 | 86.6 | >100 | >100 | – | – | – | – | – | – | –
2 | COc1cc([C@@H]2c3[nH]c4ccccc4c3C[C@H]3C(=O)N[C@H](C)C(=O)N23)cc(OC)c1O | 91.5 | 93.8 | 99.7 | 95.3 | 82.6 | 99.5 | – | – | – | – | – | – | –
3 | COC(=O)[C@@H](CC(C)C)NC(=O)[C@@H]1Cc2c([nH]c3ccccc23)[C@@H](c2cc(OC)c(O)c(OC)c2)N1 | 80.6 | 85.2 | 84.3 | 99.4 | >100 | >100 | drug interaction with topo II | – | – | – | – | – | –
4 | COC(=O)[C@H](CCSC)NC(=O)[C@@H]1Cc2c([nH]c3ccccc23)[C@@H](c2cc(OC)c(O)c(OC)c2)N1 | 79.9 | 99.2 | 91.2 | 76.8 | 96.7 | 88.2 | – | – | – | – | – | – | –
5 | COC(=O)[C@@H](NC(=O)[C@@H]1Cc2c([nH]c3ccccc23)[C@@H](c2cc(OC)c(O)c(OC)c2)N1)C(C)C | 93.6 | 87.6 | 85.4 | 95.3 | 91.9 | 93.1 | – | – | – | – | – | – | –
6 | COC(=O)[C@H](Cc1ccccc1)NC(=O)[C@@H]1Cc2c([nH]c3ccccc23)[C@@H](c2cc(OC)c(O)c(OC)c2)N1 | 14.8 | 59.4 | 97.4 | 18 | – | 90.6 | – | 97.8 | – | – | – | – | –
7 | COC(=O)[C@H](Cc1c[nH]c2ccccc12)NC(=O)[C@@H]1Cc2c([nH]c3ccccc23)[C@@H](c2cc(OC)c(O)c(OC)c2)N1 | 2.8 | 67.9 | 61.1 | 6.7 | 95.7 | 77 | – | – | – | – | – | – | –
8 | COC(=O)[C@H](NC(=O)[C@@H]1Cc2c([nH]c3ccccc23)[C@@H](c2cc(OC)c(O)c(OC)c2)N1)C(C)C | 98.3 | 90 | >100 | >100 | >100 | >100 | – | – | – | – | – | – | –
9 | COC(=O)[C@@H](Cc1ccc(O)cc1)NC(=O)[C@@H]1Cc2c([nH]c3ccccc23)[C@@H](c2cc(OC)c(O)c(OC)c2)N1 | 83.2 | >100 | 79 | 89.8 | 88.5 | >100 | – | – | – | – | – | – | –
10 | COC(=O)[C@@H]1CCCN1C(=O)[C@@H]1Cc2c([nH]c3ccccc23)[C@@H](c2cc(OC)c(O)c(OC)c2)N1 | 86.6 | 80.5 | 83.4 | >100 | 96.8 | 98.3 | – | – | drug does not interact with topo II | – | – | – | –
11 | COC(=O)[C@@H](Cc1c[nH]c2ccccc12)NC(=O)[C@@H]1Cc2c([nH]c3ccccc23)[C@@H](c2cc(OC)c(O)c(OC)c2)N1 | 7.2 | >100 | 35.2 | 62.4 | >100 | 84.9 | – | – | – | drug interaction with topo II | – | – | –
12 | COC(=O)[C@@H](C)NC(=O)[C@@H]1Cc2c([nH]c3ccccc23)[C@@H](c2cc(OC)c(O)c(OC)c2)N1 | >100 | >100 | >100 | >100 | 96.9 | >100 | drug interaction with topo II | – | – | – | – | – | –
13 | COC(=O)[C@H](CC(C)C)NC(=O)[C@@H]1Cc2c([nH]c3ccccc23)[C@@H](c2cc(OC)c(O)c(OC)c2)N1 | 83.2 | 84 | 89.2 | 87.6 | >100 | 98.7 | – | – | – | – | – | – | –
14 | COC(=O)[C@H](NC(=O)[C@@H]1Cc2c([nH]c3ccccc23)[C@@H](c2cc(OC)c(O)c(OC)c2)N1)c1ccccc1 | 99.2 | >100 | >100 | >100 | >100 | >100 | – | – | – | drug interaction with topo II | – | – | –
15 | COC(=O)CNC(=O)[C@@H]1Cc2c([nH]c3ccccc23)[C@@H](c2cc(OC)c(O)c(OC)c2)N1 | >100 | >100 | >100 | 88.8 | 99.7 | >100 | – | – | – | – | – | – | –
16 | COC(=O)[C@H](CO)NC(=O)[C@@H]1Cc2c([nH]c3ccccc23)[C@@H](c2cc(OC)c(O)c(OC)c2)N1 | 79.6 | 87 | 90 | >100 | 99.7 | 98.5 | – | – | – | – | – | – | –
17 | COc1cc([C@@H]2c3[nH]c4ccccc4c3C[C@H]3C(=O)N4CCC[C@H]4C(=O)N23)cc(OC)c1O | – | >100 | >100 | >100 | >100 | >100 | – | – | – | – | >100 | – | –
18 | COC(=O)[C@@H](CCSC)NC(=O)[C@@H]1Cc2c([nH]c3ccccc23)[C@@H](c2cc(OC)c(O)c(OC)c2)N1 | 89.6 | >100 | >100 | >100 | >100 | >100 | – | – | – | – | – | – | –
19 | COC(=O)[C@H](C)NC(=O)[C@@H]1Cc2c([nH]c3ccccc23)[C@@H](c2cc(OC)c(O)c(OC)c2)N1 | >100 | >100 | >100 | 95.8 | >100 | 96.6 | – | – | – | – | – | – | –
20 | COC(=O)[C@H]1CCCN1C(=O)[C@@H]1Cc2c([nH]c3ccccc23)[C@@H](c2cc(OC)c(O)c(OC)c2)N1 | – | 94.3 | 86.1 | 66.3 | 98 | – | – | – | – | – | 61 | 99.4 | –
21 | COC(=O)[C@@H](CCCCN)NC(=O)[C@@H]1Cc2c([nH]c3ccccc23)[C@@H](c2cc(OC)c(O)c(OC)c2)N1 | 87.7 | 78.3 | 76.9 | >100 | >100 | >100 | drug interaction with topo II | – | – | – | – | – | –
22 | COC(=O)[C@H](Cc1ccc(O)cc1)NC(=O)[C@@H]1Cc2c([nH]c3ccccc23)[C@@H](c2cc(OC)c(O)c(OC)c2)N1 | 98.6 | >100 | >100 | 94.9 | >100 | 96.4 | – | – | – | – | – | – | –
23 | COC(=O)[C@H](CCCCN)NC(=O)[C@@H]1Cc2c([nH]c3ccccc23)[C@@H](c2cc(OC)c(O)c(OC)c2)N1 | >100 | 99.3 | >100 | 90.6 | 95.2 | 91.2 | – | – | – | – | – | – | –
24 | COC(=O)[C@@H](Cc1ccccc1)NC(=O)[C@@H]1Cc2c([nH]c3ccccc23)[C@@H](c2cc(OC)c(O)c(OC)c2)N1 | 6.7 | 77.6 | 33 | 63.6 | >100 | >100 | – | – | – | – | – | – | –
25 | COC(=O)[C@@H](NC(=O)[C@@H]1Cc2c([nH]c3ccccc23)[C@@H](c2cc(OC)c(O)c(OC)c2)N1)c1ccccc1 | 86.8 | 82.7 | 89.9 | 64.5 | 88.5 | >100 | – | – | – | – | – | – | drug interaction with topo II
